Laboratory results taken from ChEMBL document CHEMBL1157589, “Antifungal 3,5-disubstituted furanones: From 5-acyloxymethyl to 5-alkylidene derivatives” (Bioorg Med Chem, 2010).
pIC50: −log10 of the molar value. Converted amounts (≈) assume the structure as drawn.

How the values were obtained:
Pichia kudriavzevii [1] = experiment: Antifungal activity against Candida krusei ATCC 6258 after 48 hrs by microdilution method; format: functional; conditions: ATCC 6258, 48 h
Method in brief: (§1)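 Yeasts held on Sabouraud dextrose agar. MIC by NCCLS M27-A broth microdilution in RPMI 1640 with L-glutamine, buffered with 0.165 M MOPS to pH 7.0. Compounds in DMSO (≤2% final), twofold dilutions 500–0.48. Final inoculum 5 × 10³ ± 0.2 cfu mL⁻¹. Incubated at 35 °C; absorbance at 540 nm read at 24 and 48 h. MIC is 80% growth inhibition versus control; run twice in duplicate.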

Candida parapsilosis [2] = experiment: Antifungal activity against Candida parapsilosis ATCC 22019 after 24 hrs by microdilution method; format: functional; conditions: Lodderomyces parapsilosis, ATCC 22019, 24 h; method in brief: as §1
Aspergillus fumigatus [3] = experiment: Antifungal activity against Aspergillus fumigatus 231 after 24 hrs by microdilution method; format: functional; conditions: Aspergillus fumigatus, 231, 24 h
Method in brief: (§2)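 Filamentous strains held on Sabouraud dextrose agar. NCCLS M27-A broth microdilution in RPMI 1640 with L-glutamine and 0.165 M MOPS, pH 7.0. DMSO diluent ≤2% final; twofold dilutions 500–0.48. Inoculum 5 × 10³ ± 0.2 cfu mL⁻¹ final.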

Candida albicans [4] = experiment: Antifungal activity against Candida albicans ATCC 44859 after 24 hrs by microdilution method; format: functional; conditions: ATCC 44859, 24 h; method in brief: as §1
Lichtheimia corymbifera [5] = experiment: Antifungal activity against Absidia corymbifera 272 after 48 hrs by microdilution method; format: functional; conditions: Lichtheimia corymbifera, 272, 48 h; method in brief: as §2
Trichosporon beigelii [6] = experiment: Antifungal activity against Trichosporon beigelii 1188 after 48 hrs by microdilution method; format: functional; conditions: Trichosporon beigelii, 1188, 48 h; method in brief: as §1
Nakaseomyces glabratus [7] = experiment: Antifungal activity against Candida glabrata 20/I after 48 hrs by microdilution method; format: functional; method in brief: as §1
Candida parapsilosis [8] = experiment: Antifungal activity against Candida parapsilosis ATCC 22019 after 48 hrs by microdilution method; format: functional; conditions: Lodderomyces parapsilosis, ATCC 22019, 48 h; method in brief: as §1
Pichia kudriavzevii [9] = experiment: Antifungal activity against Candida krusei ATCC 6258 after 24 hrs by microdilution method; format: functional; conditions: ATCC 6258, 24 h; method in brief: as §1
Clavispora lusitaniae [10] = experiment: Antifungal activity against Candida lusitaniae 2446/I after 24 hrs by microdilution method; format: functional; method in brief: as §1
Pichia kudriavzevii [11] = experiment: Antifungal activity against Candida krusei E28 after 24 hrs by microdilution method; format: functional; conditions: E28, 24 h; method in brief: as §1
Nakaseomyces glabratus [12] = experiment: Antifungal activity against Candida glabrata 20/I after 24 hrs by microdilution method; format: functional; method in brief: as §1
Trichosporon beigelii [13] = experiment: Antifungal activity against Trichosporon beigelii 1188 after 24 hrs by microdilution method; format: functional; conditions: Trichosporon beigelii, 1188, 24 h; method in brief: as §1
[14] = tested on: Trichophyton mentagrophytes; experiment: Antifungal activity against Trichophyton mentagrophytes 445 after 120 hrs by microdilution method; format: functional; conditions: Trichophyton mentagrophytes, 445, 120 h
Method in brief: (§3)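 Dermatophyte held on Sabouraud dextrose agar. M27-A microdilution in MOPS-buffered (0.165 M, pH 7.0) RPMI 1640 with L-glutamine. DMSO ≤2% final; twofold dilutions 500–0.48. Inoculum 5 × 10³ ± 0.2 cfu mL⁻¹ final. Incubated at 35 °C; MIC read visually at 72 and 120 h as 80% inhibition of control growth; determined twice in duplicate.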

Clavispora lusitaniae [15] = experiment: Antifungal activity against Candida lusitaniae 2446/I after 48 hrs by microdilution method; format: functional; method in brief: as §1
Candida tropicalis [16] = experiment: Antifungal activity against Candida tropicalis 156 after 24 hrs by microdilution method; format: functional; conditions: Candida tropicalis, 156, 24 h; method in brief: as §1
Candida tropicalis [17] = experiment: Antifungal activity against Candida tropicalis 156 after 48 hrs by microdilution method; format: functional; conditions: Candida tropicalis, 156, 48 h; method in brief: as §1
Candida albicans [18] = experiment: Antifungal activity against Candida albicans ATCC 44859 after 48 hrs by microdilution method; format: functional; conditions: ATCC 44859, 48 h; method in brief: as §1
Aspergillus fumigatus [19] = experiment: Antifungal activity against Aspergillus fumigatus 231 after 48 hrs by microdilution method; format: functional; conditions: Aspergillus fumigatus, 231, 48 h; method in brief: as §2
Candida albicans [20] = experiment: Antifungal activity against Candida albicans ATCC 90028 after 48 hrs by microdilution method; format: functional; conditions: ATCC 90028, 48 h; method in brief: as §1
[21] = tested on: Trichophyton mentagrophytes; experiment: Antifungal activity against Trichophyton mentagrophytes 445 after 72 hrs by microdilution method; format: functional; conditions: Trichophyton mentagrophytes, 445, 72 h; method in brief: as §3
Pichia kudriavzevii [22] = experiment: Antifungal activity against Candida krusei E28 after 48 hrs by microdilution method; format: functional; conditions: E28, 48 h; method in brief: as §1
Lichtheimia corymbifera [23] = experiment: Antifungal activity against Absidia corymbifera 272 after 24 hrs by microdilution method; format: functional; conditions: Lichtheimia corymbifera, 272, 24 h; method in brief: as §2
Candida albicans [24] = experiment: Antifungal activity against Candida albicans ATCC 90028 after 24 hrs by microdilution method; format: functional; conditions: ATCC 90028, 24 h; method in brief: as §1
CCRF-CEM = experiment: Cytostatic activity against human CCRF-CEM cells after 72 hrs by XTT assay; format: functional, cell-based; conditions: Homo sapiens, CCRF-CEM, 72 h; read-out: IC50
Method in brief: (§4)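 Leukemia cells (L1210 ATCC CCL 219, CCRF-CEM ATCC CCL 119, HL-60 ATCC CCL 240) grown in 24-well plates in RPMI 1640 with fetal calf serum. Growth assessed 72 h after drug addition. Viability measured by XTT spectrophotometric assay; potency given as IC50.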

HeLa S3 = experiment: Cytostatic activity against human HeLaS3 cells after 48 hrs by XTT assay; conditions: Homo sapiens, HeLa S3, 48 h; read-out: IC50
HL-60 = experiment: Cytostatic activity against human HL60 cells after 72 hrs by XTT assay; format: functional, cell-based; conditions: Homo sapiens, HL-60, 72 h; read-out: IC50; method in brief: as §4

| MIC80 (Pichia kudriavzevii [1]) [µM] | MIC80 (Candida parapsilosis [2]) [µM] | MIC80 (Aspergillus fumigatus [3]) [µM] | MIC80 (Candida albicans [4]) [µM] | MIC80 (Lichtheimia corymbifera [5]) [µM] | MIC80 (Trichosporon beigelii [6]) [µM] | MIC80 (Nakaseomyces glabratus [7]) [µM] | MIC80 (Candida parapsilosis [8]) [µM] | MIC80 (Pichia kudriavzevii [9]) [µM] | MIC80 (Clavispora lusitaniae [10]) [µM] | MIC80 (Pichia kudriavzevii [11]) [µM] | MIC80 (Nakaseomyces glabratus [12]) [µM] | MIC80 (Trichosporon beigelii [13]) [µM] | MIC80 [14] [µM] | MIC80 (Clavispora lusitaniae [15]) [µM] | MIC80 (Candida tropicalis [16]) [µM] | MIC80 (Candida tropicalis [17]) [µM] | MIC80 (Candida albicans [18]) [µM] | MIC80 (Aspergillus fumigatus [19]) [µM] | MIC80 (Candida albicans [20]) [µM] | Structure (SMILES) | further results |
| --- | --- | --- | --- | --- | --- | --- | --- | --- | --- | --- | --- | --- | --- | --- | --- | --- | --- | --- | --- | --- | --- |
| 15.6 (≈ 5.64 µg/mL) | 7.81 (≈ 2.82 µg/mL) | 1.95 (≈ 0.704 µg/mL) | 0.97 (≈ 0.35 µg/mL) | 62.5 (≈ 22.6 µg/mL) | 15.6 (≈ 5.64 µg/mL) | 1.95 (≈ 0.704 µg/mL) | 15.6 (≈ 5.64 µg/mL) | 7.81 (≈ 2.82 µg/mL) | 3.9 (≈ 1.41 µg/mL) | 7.81 (≈ 2.82 µg/mL) | 1.95 (≈ 0.704 µg/mL) | 7.81 (≈ 2.82 µg/mL) | 1.95 (≈ 0.704 µg/mL) | 7.81 (≈ 2.82 µg/mL) | 7.81 (≈ 2.82 µg/mL) | 7.81 (≈ 2.82 µg/mL) | 1.95 (≈ 0.704 µg/mL) | 7.81 (≈ 2.82 µg/mL) | 3.9 (≈ 1.41 µg/mL) | O=C1OC(COc2ccc(O)cc2)C=C1c1ccc(Br)cc1 (stereo not drawn) | MIC80 [21]: 1.95 µM (≈ 0.704 µg/mL); MIC80 (Pichia kudriavzevii [22]): 15.6 µM (≈ 5.64 µg/mL); MIC80 (Lichtheimia corymbifera [23]): 15.6 µM (≈ 5.64 µg/mL); MIC80 (Candida albicans [24]): 1.95 µM (≈ 0.704 µg/mL) |
| 31.2 (≈ 10.8 µg/mL) | 7.81 (≈ 2.7 µg/mL) | 1.95 (≈ 0.673 µg/mL) | 0.97 (≈ 0.335 µg/mL) | 500 (≈ 173 µg/mL) | 31.2 (≈ 10.8 µg/mL) | 1.95 (≈ 0.673 µg/mL) | 31.2 (≈ 10.8 µg/mL) | 7.81 (≈ 2.7 µg/mL) | 3.9 (≈ 1.35 µg/mL) | 15.6 (≈ 5.39 µg/mL) | 1.95 (≈ 0.673 µg/mL) | 7.81 (≈ 2.7 µg/mL) | 3.9 (≈ 1.35 µg/mL) | 7.81 (≈ 2.7 µg/mL) | 7.81 (≈ 2.7 µg/mL) | 15.6 (≈ 5.39 µg/mL) | 1.95 (≈ 0.673 µg/mL) | 15.6 (≈ 5.39 µg/mL) | 7.81 (≈ 2.7 µg/mL) | O=C1OC(COc2ccccc2)C=C1c1ccc(Br)cc1 (stereo not drawn) | pIC50 (CCRF-CEM): 5.96; pIC50 (HeLa S3): 5.33; MIC80 [21]: 1.95 µM (≈ 0.673 µg/mL); pIC50 (HL-60): 5.36; MIC80 (Pichia kudriavzevii [22]): 31.2 µM (≈ 10.8 µg/mL); MIC80 (Lichtheimia corymbifera [23]): 125 µM (≈ 43.1 µg/mL); MIC80 (Candida albicans [24]): 1.95 µM (≈ 0.673 µg/mL) |
| > 500 | 31.2 (≈ 14.7 µg/mL) | 3.9 (≈ 1.84 µg/mL) | 0.48 (≈ 0.226 µg/mL) | > 500 | 500 (≈ 236 µg/mL) | 3.9 (≈ 1.84 µg/mL) | > 500 | 31.2 (≈ 14.7 µg/mL) | 7.81 (≈ 3.68 µg/mL) | 31.2 (≈ 14.7 µg/mL) | 1.95 (≈ 0.919 µg/mL) | 7.81 (≈ 3.68 µg/mL) | 3.9 (≈ 1.84 µg/mL) | 31.2 (≈ 14.7 µg/mL) | 15.6 (≈ 7.36 µg/mL) | 31.2 (≈ 14.7 µg/mL) | 1.95 (≈ 0.919 µg/mL) | 7.81 (≈ 3.68 µg/mL) | 7.81 (≈ 3.68 µg/mL) | O=C1OC(COc2ccc(I)cc2)C=C1c1ccc(Br)cc1 (stereo not drawn) | pIC50 (CCRF-CEM): 5.92; pIC50 (HeLa S3): 5.40; MIC80 [21]: 1.95 µM (≈ 0.919 µg/mL); pIC50 (HL-60): 5.14; MIC80 (Pichia kudriavzevii [22]): > 500 µM; MIC80 (Lichtheimia corymbifera [23]): > 500 µM; MIC80 (Candida albicans [24]): 3.9 µM (≈ 1.84 µg/mL) |
